The nature of series [1]: Chemical stability of the compound. The series is classed as physicochemical.
A short description of series [2]: Metabolic stability of the compound in CD-1 mouse liver microsomes assessed as compound remaining after 1 hr. The series is classed as ADME, Microsome. The following applies: read-out: Stability. A digest of the protocol:
(§1)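 Pooled human or CD-1 mouse liver microsomes incubated with compound for 1 h. Percentage of compound remaining calculated from analyte/internal standard peak area ratios.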

A short description of series [3]: AUC (0 to infinity) in CD-1 mouse plasma at 40 mg/kg, po. The series is classed as ADME, organism-based. Details: dose 40 mg/kg, route oral, time infinity. A digest of the protocol: (§2)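 CD-1 mice given a single oral dose of 40 mg/kg, suspended in 0.5% carboxymethylcellulose/0.08% Tween 80 in water. Plasma and lung samples quantified by LC-MS/MS. AUC extrapolated to infinity. Lung/plasma ratio is lung AUC divided by plasma AUC.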

Series [4] in a line: Kinetic solubility of the compound in water at pH 7 by HPLC analysis. Format: physicochemical. The note with it: read-out: Kinetic_solubility.
Series [5] in a line: Half life in high fat diet fed Beagle dog at 20 mg/kg, po. The series is classed as ADME, organism-based, Canis lupus familiaris. Details: dose 20 mg/kg, route oral. The following applies: in vivo.
Series [6] can be described thus: Cmax in CD-1 mouse lung at 40 mg/kg, po. Further details: dose 40 mg/kg, route oral. Format: ADME, organism-based. A digest of the protocol:
as §2

The nature of series [7]: Thermodynamic solubility of the compound at pH 7.4. The series is classed as physicochemical. The note with it: buffer, read-out: Therm_solubility.
The nature of series [8]: AUC (0 to 24 hrs) in Sprague-Dawley rat at 20 mg/kg, po. Format: ADME, organism-based. Further details: time < 24 hr, dose 20 mg/kg, route oral. The following applies: plasma.
A short description of series [9]: Metabolic stability of the compound in human liver microsomes assessed as compound remaining after 1 hr. The series is classed as ADME, Microsome. The following applies: read-out: Stability. The method, boiled down: as §1
Series [10] in a line: Tmax in Sprague-Dawley rat at 20 mg/kg, po. The series is classed as ADME, organism-based. Details: dose 20 mg/kg, route oral. The following applies: in vivo.
The nature of series [11]: Cmax in Sprague-Dawley rat at 20 mg/kg, po. The series is classed as ADME, organism-based. Further details: dose 20 mg/kg, route oral. The note with it: in vivo.
A short description of series [12]: AUC (0 to 72 hrs) in Beagle dog at 2 mg/kg, iv. The series is classed as ADME, organism-based, Canis lupus familiaris. Details: time < 72 hr, dose 2 mg/kg, route intravenous. The note with it: plasma.
The subject of series [13] is Salmonella typhimurium. The series can be described thus: Induction of mutagenesis in Salmonella Typhimurium TA98 in absence of rat liver S9 fraction by Ames test. Format: toxicity, organism-based. The note with it: salmonella enterica subsp. enterica serovar typhimurium. A digest of the protocol: (§3)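 MicroAmes reverse mutation screen in Salmonella TA98 and TA100, preincubated with and without rat liver S9, at 0.25-250 μg/well.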

The nature of series [14]: Cmax in Sprague-Dawley rat at 1 mg/kg, iv. Details: dose 1 mg/kg, route intravenous. The note with it: in vivo. The series is classed as ADME, organism-based.
Series [15] can be described thus: Oral bioavailability in Sprague-Dawley rat at 20 mg/kg. Format: ADME, organism-based. The following applies: in vivo.
Series [16] is described as follows: Oral bioavailability in Beagle dog at 20 mg/kg. The series is classed as ADME, organism-based, Canis lupus familiaris. The note with it: in vivo.
Series [17] in a line: Cmax in Beagle dog at 2 mg/kg, iv. Details: dose 2 mg/kg, route intravenous. The note with it: in vivo. The series is classed as ADME, organism-based, Canis lupus familiaris.
A short description of series [18]: Half life in Sprague-Dawley rat at 1 mg/kg, iv. The series is classed as ADME, organism-based. Further details: dose 1 mg/kg, route intravenous. The note with it: in vivo.
Series [19] has as its system Salmonella typhimurium. In words: Induction of mutagenesis in Salmonella Typhimurium TA100 in presence of rat liver S9 fraction by Ames test. Format: toxicity, organism-based. The note with it: salmonella enterica subsp. enterica serovar typhimurium. The method, boiled down: as §3
The nature of series [20]: Cmax in Beagle dog at 20 mg/kg, po. Format: ADME, organism-based, Canis lupus familiaris. Details: dose 20 mg/kg, route oral. The following applies: in vivo.
Series [21] in a line: AUC (0 to 72 hrs) in high fat diet fed Beagle dog at 20 mg/kg, po. The series is classed as ADME, organism-based, Canis lupus familiaris. Further details: time < 72 hr, dose 20 mg/kg, route oral. The following applies: plasma.
Series [22] in a line: Tmax in high fat diet fed Beagle dog at 20 mg/kg, po. The series is classed as ADME, organism-based, Canis lupus familiaris. Details: dose 20 mg/kg, route oral. The note with it: in vivo.
A short description of series [23]: Octanol-water partition coefficient, log P of the compound by shake-flask method. Format: physicochemical. A digest of the protocol: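 Octanol-water partition coefficient measured by the shake-flask method.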
A short description of series [24]: Thermodynamic solubility of the compound at pH 1. Format: physicochemical. The following applies: buffer, read-out: Therm_solubility.
Series [25] in a line: Plasma protein binding in human at 10 uM. The series is classed as ADME, cell-free. The note with it: read-out: PPB (converted). The method, boiled down: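 Human plasma protein binding measured by equilibrium dialysis, with overnight incubation of compound at 10 μM containing 1% DMSO.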
Series [26] in a line: Tmax in Beagle dog at 2 mg/kg, iv. The series is classed as ADME, organism-based, Canis lupus familiaris. Details: dose 2 mg/kg, route intravenous. The following applies: in vivo.
Series [27] can be described thus: Tmax in Sprague-Dawley rat at 1 mg/kg, iv. Details: dose 1 mg/kg, route intravenous. The following applies: in vivo. Format: ADME, organism-based.
Series [28] is described as follows: Tmax in Beagle dog at 20 mg/kg, po. Further details: dose 20 mg/kg, route oral. The note with it: in vivo. Format: ADME, organism-based, Canis lupus familiaris.
Series [29] relates to Salmonella typhimurium. The series can be described thus: Induction of mutagenesis in Salmonella Typhimurium TA100 in absence of rat liver S9 fraction by Ames test. Format: toxicity, organism-based. The note with it: salmonella enterica subsp. enterica serovar typhimurium. The method, boiled down: as §3
Series [30] is described as follows: Cmax in high fat diet fed Beagle dog at 20 mg/kg, po. Format: ADME, organism-based, Canis lupus familiaris. Details: dose 20 mg/kg, route oral. The following applies: in vivo.
Series [31] can be described thus: AUC (0 to 24 hrs) in Sprague-Dawley rat at 1 mg/kg, iv. Further details: time < 24 hr, dose 1 mg/kg, route intravenous. The following applies: plasma. The series is classed as ADME, organism-based.
Series [32] addresses Voltage-gated inwardly rectifying potassium channel KCNH2 (Homo sapiens, UniProt Q12809). The series can be described thus: Inhibition of human Erg expressed in HEK293 cells by FAST patch clamp analysis. The series is classed as cell-based.
Series [33] is described as follows: Half life in CD-1 mouse lung at 40 mg/kg, po. Details: dose 40 mg/kg, route oral. The series is classed as ADME, organism-based. The method, boiled down: as §2
A short description of series [34]: Half life in Beagle dog at 2 mg/kg, iv. Format: ADME, organism-based, Canis lupus familiaris. The note with it: in vivo. Further details: dose 2 mg/kg, route intravenous.
Series [35] deals with Salmonella typhimurium. In words: Induction of mutagenesis in Salmonella Typhimurium TA98 in presence of rat liver S9 fraction by Ames test. The note with it: salmonella enterica subsp. enterica serovar typhimurium. Format: toxicity, organism-based. The method, boiled down: as §3
The nature of series [36]: Cmax in CD-1 mouse plasma at 40 mg/kg, po. The series is classed as ADME, organism-based. Further details: dose 40 mg/kg, route oral. The method, boiled down:
as §2

Series [37] in a line: Half life in CD-1 mouse plasma at 40 mg/kg, po. Further details: dose 40 mg/kg, route oral. The series is classed as ADME, organism-based. A digest of the protocol: as §2
The nature of series [38]: AUC (0 to infinity) in CD-1 mouse lung at 40 mg/kg, po. Details: dose 40 mg/kg, route oral, time infinity. The series is classed as ADME, organism-based. The method, boiled down: as §2
In series [39] the test system is Mycobacterium tuberculosis. The series can be described thus: Antimicrobial activity against Mycobacterium tuberculosis infected in chronic BALB/c mouse infection model assessed as fold reduction in lung CFU at 30 mg/kg, po administered daily 5 days a week for 8 weeks starting 50 days post-infection. The series is classed as functional. The method, boiled down:
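Chronic infection model: groups of 7 M. tb-infected BALB/c mice given 30 mg/kg orally, daily 5 days/week for 8 weeks, starting about 50 days postinfection. Lung CFU reduction expressed relative to the reference drug.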

Series [40] in a line: AUC (0 to 72 hrs) in Beagle dog at 20 mg/kg, po. The series is classed as ADME, organism-based, Canis lupus familiaris. Further details: time < 72 hr, dose 20 mg/kg, route oral. The following applies: plasma.
Series [41] is described as follows: Half life in Beagle dog at 20 mg/kg, po. The following applies: in vivo. Details: dose 20 mg/kg, route oral. The series is classed as ADME, organism-based, Canis lupus familiaris.
The test system of series [42] is Mycobacterium tuberculosis. The series can be described thus: Antimicrobial activity against Mycobacterium tuberculosis infected in BALB/c mouse assessed as fold reduction in lung CFU at 100 mg/kg, po administered 11 days after post infection qd for 5 days per week for 3 weeks relative to PA-824. Format: functional. The method, boiled down: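 Groups of 7 M. tb-infected BALB/c mice dosed orally at 100 mg/kg daily, 5 days/week for 3 weeks, starting on day 11 postinfection. Readout is the average lung CFU reduction in treated mice divided by the average CFU reduction in mice given the reference nitroimidazooxazine.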

In brackets after ≈: the same amount, converted by molar mass.

Voltage-gated inwardly rectifying potassium channel KCNH2, sequence (Q12809 whole entry): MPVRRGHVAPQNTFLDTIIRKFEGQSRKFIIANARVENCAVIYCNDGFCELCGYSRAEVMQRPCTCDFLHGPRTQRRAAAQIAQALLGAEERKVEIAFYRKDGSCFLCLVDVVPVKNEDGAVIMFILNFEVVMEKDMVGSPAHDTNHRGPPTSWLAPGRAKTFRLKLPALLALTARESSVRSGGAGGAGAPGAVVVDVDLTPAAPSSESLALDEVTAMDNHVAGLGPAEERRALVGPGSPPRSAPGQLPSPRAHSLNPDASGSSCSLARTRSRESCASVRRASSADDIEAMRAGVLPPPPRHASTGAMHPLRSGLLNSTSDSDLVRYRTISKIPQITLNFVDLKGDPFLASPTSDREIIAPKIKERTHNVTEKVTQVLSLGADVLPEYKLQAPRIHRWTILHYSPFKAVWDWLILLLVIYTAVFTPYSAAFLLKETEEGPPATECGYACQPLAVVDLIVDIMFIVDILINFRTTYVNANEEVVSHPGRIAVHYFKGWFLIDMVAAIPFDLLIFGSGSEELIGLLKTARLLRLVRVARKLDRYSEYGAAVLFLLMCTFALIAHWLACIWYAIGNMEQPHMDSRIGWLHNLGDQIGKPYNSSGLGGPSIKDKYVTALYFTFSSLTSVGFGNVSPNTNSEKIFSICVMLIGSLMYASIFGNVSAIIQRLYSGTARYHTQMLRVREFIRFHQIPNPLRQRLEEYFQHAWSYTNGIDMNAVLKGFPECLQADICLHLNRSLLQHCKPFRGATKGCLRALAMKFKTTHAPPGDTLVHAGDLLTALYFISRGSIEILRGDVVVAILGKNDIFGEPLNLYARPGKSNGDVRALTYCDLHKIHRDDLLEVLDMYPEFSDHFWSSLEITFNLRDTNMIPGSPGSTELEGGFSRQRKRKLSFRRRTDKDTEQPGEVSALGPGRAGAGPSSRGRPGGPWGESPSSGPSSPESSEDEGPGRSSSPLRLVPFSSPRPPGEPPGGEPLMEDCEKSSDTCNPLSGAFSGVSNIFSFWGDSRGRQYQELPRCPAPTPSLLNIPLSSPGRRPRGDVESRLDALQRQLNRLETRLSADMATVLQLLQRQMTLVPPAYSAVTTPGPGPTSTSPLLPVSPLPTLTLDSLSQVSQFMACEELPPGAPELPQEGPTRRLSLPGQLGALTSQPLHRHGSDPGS

With `O=C(N[C@@H]1COc2nc([N+](=O)[O-])cn2C1)Oc1ccc(OC(F)(F)F)cc1`, the Stability entry in [1] is “Unstable”.
For the compound `O=C(O[C@@H]1COc2nc([N+](=O)[O-])cn2C1)N1CCN(c2ccc(OC(F)(F)F)cc2)CC1`, the remaining at 1 h in series [2] stood at 85%; in series [9], 82%. The AUC(0-inf) is 53400 ng·h/mL in series [3] and 169000 ng·h/mL in series [38]. The solubility kinetic in [4] came out at 17 µg/mL (≈ 37.2 µM). The half-life in series [5] is 30 h; in series [18] it was 8.3 h; in series [33], 10.5 h; in [34], 28 h; in series [37], 10.5 h; in series [41], 29 h. Moreover, the Cmax in series [6] amounted to 11700 ng/mL; in series [11], 4400 ng/mL; in series [14], 700 ng/mL; in series [17] it was 1700 ng/mL; in series [20], 5800 ng/mL; in series [30], 5200 ng/mL. This compound came in with a Cmax in series [36] of 2500 ng/mL. For the same compound, the solubility thermodynamic stood at 33 µM (≈ 15.1 µg/mL) in series [7] and 169 µM (≈ 77.3 µg/mL) in series [24]. The AUC(0-t) at 24 h was 67400 ng·h/mL in [8] and 5930 ng·h/mL in series [31]. Besides, the Tmax in series [10] was 5 h; in [22] it was 12 h; in series [26], 0.5 h; in series [27], 4.98 min; in series [28] it was 8 h. The results for the AUC(0-t) at 72 h in series [12], in [21] and in series [40] were 27600 ng·h/mL, 182000 ng·h/mL and 232000 ng·h/mL, respectively. For the same compound, the Activity entry with Salmonella typhimurium [13], with Salmonella typhimurium [19], with Salmonella typhimurium [29] and in the series with Salmonella typhimurium [35] was “Non-toxic” throughout. The bioavailability in series [15] was 57%; in [16], 84%. The compound also displayed a logP in [23] of 2.82. Further, the fraction unbound at 10 µM in [25] was 0.09. Further, in [32], the IC50 was greater than 30 µM. Moreover, the “fold change (FC)” value in [39] came out at 0.92; in series [42], 5.2.

For the origin of these results see ChEMBL document CHEMBL1944507, “Structure-activity relationships for amide-, carbamate-, and urea-linked analogues of the tuberculosis drug (6S)-2-nitro-6-{[4-(trifluoromethoxy)benzyl]oxy}-6,7-dihydro-5H-imidazo[2,1-b][1,3]oxazine (PA-824)” (J Med Chem, 2012).
